The results in this text go back to ChEMBL document CHEMBL4616594, “Virtual screening identification and chemical optimization of substituted 2-arylbenzimidazoles as new non-zinc-binding MMP-2 inhibitors” (Bioorg Med Chem, 2020).

In experiment [1] the target is 72 kDa type IV collagenase (Homo sapiens, UniProt P08253). As to the kind of experiment: Inhibition of recombinant human MMP2 catalytic domain (Tyr110 to Asp452 residues) expressed in yeast cells using Mca-Pro-Leu-Gly-Leu-Dpa-Ala-Arg-NH2/TQ3-GABA-Pro-Cha-Abu-Smc-His-Ala-Dab(6'-TAMRA)-Ala-Lys-NH2 as fluorogenic substrate preincubated for 15 mins followed by substrate addition measured after 2 to 4 hrs by fluorometric analysis. The experiment is classed as biochemical. The method, boiled down: (§1)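 Commercial catalytic domain in Tris·HCl 50 mM pH 7.5, NaCl 150 mM, CaCl₂ 1 mM, ZnCl₂ 1 µM, 0.05% Brij-35, 1% DMSO. Inhibitor was tested at six concentrations (1 nM–100 µM), diluted from 10 mM DMSO stocks, and pre-incubated with enzyme for 15 min at room temperature. OmniMMP substrate (2.5 µM final) or OmniMMP RED substrate (1 µM final) was then added and incubated 2–4 h at 37°C. Fluorescence read at ex 340/em 405 or ex 545/em 572. Percent inhibition calculated versus no-inhibitor wells. Run in triplicate; IC50 given as mean ± SEM of ≥2 independent experiments.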

The target of another experiment is Collagenase 3 (Homo sapiens, UniProt P45452). The experiment is described as follows: Inhibition of recombinant human MMP13 catalytic domain (Tyr104 to Asn274 residues) expressed in Escherichia coli cells using Mca-Pro-Leu-Gly-Leu-Dpa-Ala-Arg-NH2/TQ3-GABA-Pro-Cha-Abu-Smc-His-Ala-Dab(6'-TAMRA)-Ala-Lys-NH2 as fluorogenic substrate preincubated for 15 mins followed by substrate addition measured after 2 to 4 hrs by fluorometric assay.

Experiment [2] has as its target Matrix metalloproteinase-9 (Homo sapiens, UniProt P14780). As to the kind of experiment: Inhibition of recombinant human MMP9 catalytic domain (Phe107 to Pro449 residues) expressed in Escherichia coli cells using Mca-Pro-Leu-Gly-Leu-Dpa-Ala-Arg-NH2/TQ3-GABA-Pro-Cha-Abu-Smc-His-Ala-Dab(6'-TAMRA)-Ala-Lys-NH2 as fluorogenic substrate preincubated for 15 mins followed by substrate addition measured after 2 to 4 hrs by fluorometric assay. The method, boiled down: as §1

The next experiment has as its target Neutrophil collagenase (Homo sapiens, UniProt P22894). The experiment is described as follows: Inhibition of recombinant human MMP8 catalytic domain (Phe99 to Gln269 residues) expressed in Escherichia coli cells using Mca-Pro-Leu-Gly-Leu-Dpa-Ala-Arg-NH2/TQ3-GABA-Pro-Cha-Abu-Smc-His-Ala-Dab(6'-TAMRA)-Ala-Lys-NH2 as fluorogenic substrate preincubated for 15 mins followed by substrate addition measured after 2 to 4 hrs by fluorometric assay. The method, boiled down: as §1

For orientation: IC50 means the concentration that gives 50% inhibition.

Structures are written as SMILES.

Chain of 72 kDa type IV collagenase (P08253 whole entry, the tested form may be a part): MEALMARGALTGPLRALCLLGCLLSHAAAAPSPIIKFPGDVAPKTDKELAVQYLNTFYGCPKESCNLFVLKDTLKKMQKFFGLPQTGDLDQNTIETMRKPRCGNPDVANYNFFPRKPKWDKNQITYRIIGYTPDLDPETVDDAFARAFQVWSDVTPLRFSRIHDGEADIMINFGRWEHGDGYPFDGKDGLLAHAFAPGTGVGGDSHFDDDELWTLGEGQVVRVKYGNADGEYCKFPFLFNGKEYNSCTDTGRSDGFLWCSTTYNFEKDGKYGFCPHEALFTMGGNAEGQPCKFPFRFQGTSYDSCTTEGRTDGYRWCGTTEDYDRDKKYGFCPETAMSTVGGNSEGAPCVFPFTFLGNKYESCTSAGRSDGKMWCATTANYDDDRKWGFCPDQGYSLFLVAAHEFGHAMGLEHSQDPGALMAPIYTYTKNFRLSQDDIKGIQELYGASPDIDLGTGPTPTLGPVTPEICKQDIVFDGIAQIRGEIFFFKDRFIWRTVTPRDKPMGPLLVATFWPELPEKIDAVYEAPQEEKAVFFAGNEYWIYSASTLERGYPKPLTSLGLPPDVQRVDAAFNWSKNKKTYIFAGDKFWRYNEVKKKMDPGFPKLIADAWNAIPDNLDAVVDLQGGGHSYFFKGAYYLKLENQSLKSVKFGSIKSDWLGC
Chain of Matrix metalloproteinase-9 (P14780 whole entry, the tested form may be a part): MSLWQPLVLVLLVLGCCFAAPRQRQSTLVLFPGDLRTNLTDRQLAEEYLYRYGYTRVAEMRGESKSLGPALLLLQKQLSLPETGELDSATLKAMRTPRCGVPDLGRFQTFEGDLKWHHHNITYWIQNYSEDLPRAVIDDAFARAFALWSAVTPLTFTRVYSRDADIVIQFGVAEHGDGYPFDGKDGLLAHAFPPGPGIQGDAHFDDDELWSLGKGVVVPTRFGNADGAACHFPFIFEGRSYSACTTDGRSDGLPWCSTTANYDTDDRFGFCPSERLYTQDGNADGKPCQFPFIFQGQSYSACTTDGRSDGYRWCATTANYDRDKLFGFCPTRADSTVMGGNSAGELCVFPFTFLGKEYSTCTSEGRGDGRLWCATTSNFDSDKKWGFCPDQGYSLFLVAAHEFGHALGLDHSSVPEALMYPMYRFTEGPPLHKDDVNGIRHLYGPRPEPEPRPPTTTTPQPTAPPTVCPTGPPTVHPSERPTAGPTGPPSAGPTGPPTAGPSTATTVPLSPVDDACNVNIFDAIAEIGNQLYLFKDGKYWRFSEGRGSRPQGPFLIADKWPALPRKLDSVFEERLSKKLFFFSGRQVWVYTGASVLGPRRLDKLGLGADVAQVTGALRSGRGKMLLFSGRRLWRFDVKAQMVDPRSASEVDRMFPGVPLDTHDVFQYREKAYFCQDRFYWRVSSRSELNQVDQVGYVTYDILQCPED
Chain of Neutrophil collagenase (P22894 whole entry, the tested form may be a part): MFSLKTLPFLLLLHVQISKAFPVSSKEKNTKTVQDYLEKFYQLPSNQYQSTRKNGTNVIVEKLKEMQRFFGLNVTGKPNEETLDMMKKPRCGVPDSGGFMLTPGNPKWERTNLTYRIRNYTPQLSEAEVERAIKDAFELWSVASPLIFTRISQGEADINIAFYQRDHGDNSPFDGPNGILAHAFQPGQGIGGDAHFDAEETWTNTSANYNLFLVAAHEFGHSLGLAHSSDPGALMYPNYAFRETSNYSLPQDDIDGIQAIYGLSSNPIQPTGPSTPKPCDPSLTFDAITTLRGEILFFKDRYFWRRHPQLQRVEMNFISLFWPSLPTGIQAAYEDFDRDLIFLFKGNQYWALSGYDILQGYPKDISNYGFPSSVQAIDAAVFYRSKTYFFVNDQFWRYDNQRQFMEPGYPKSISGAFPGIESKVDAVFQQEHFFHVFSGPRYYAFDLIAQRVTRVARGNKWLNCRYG

On to `O=S(=O)(Nc1cccc(-c2nc3ccccc3[nH]2)c1)c1ccccc1`, for which the half-inhibitory concentration (IC50) in experiment [1] amounted to 65.4 µM; at Collagenase 3, 94 µM; in experiment [2] it was 36 µM; on Neutrophil collagenase it was 43.2 µM.
Turning to `O=[N+]([O-])c1ccc(-c2nc3cc([N+](=O)[O-])ccc3[nH]2)cc1`, the half-maximal inhibitory concentration (IC50) in experiment [1] came out at 4.2 µM; on Collagenase 3 it was 12 µM; in experiment [2], 23.3 µM; on Neutrophil collagenase, 25 µM.
As to `O=[N+]([O-])c1ccc(-c2nc3ccccc3o2)cc1`, the IC50 in experiment [1] was found to be 5.8 µM; at Collagenase 3 it was 7.3 µM; in experiment [2] it was 36 µM; at Neutrophil collagenase, 46 µM.
Take `O=C(Nc1cccc(-c2nc3ccccc3[nH]2)c1)c1ccccc1`: the IC50 in experiment [1] was determined as 11.9 µM; at Collagenase 3 it was 35 µM; in experiment [2] it was 57 µM; at Neutrophil collagenase, 46 µM.
The like results for `O=C(Nc1ccc(-c2nc3ccccc3s2)cc1)c1ccccc1` were, in that order, 16.4 µM, 21 µM, 42 µM and 38 µM.
Take `O=C(Nc1ccc(-c2nc3ccccc3[nH]2)cc1)c1ccccc1`: the IC50 in experiment [1] turned out to be 6.5 µM; on Collagenase 3, 7.5 µM; in experiment [2], 16 µM; at Neutrophil collagenase, 28 µM.
In the same order, the values of `O=C(CCc1ccccc1)Nc1cccc(-c2nc3ccccc3[nH]2)c1` are 87 µM, over 100 µM, 68 µM and 41.9 µM.
Take `Cc1ccc2nc(-c3cccc(NC(=O)CCc4ccccc4)c3)[nH]c2c1`: the IC50 in experiment [1] is 31 µM; at Collagenase 3 it was over 100 µM; in experiment [2], 26.6 µM; at Neutrophil collagenase, 32 µM.
As for `O=C(CCc1ccccc1)Nc1cccc(-c2nc3ccc(Br)cc3[nH]2)c1`, the IC50 in experiment [1] worked out at 16 µM; at Collagenase 3 it was 73 µM; in experiment [2], 14.5 µM; on Neutrophil collagenase, 12.5 µM.
In the same order, the values of `O=C(CCCc1ccccc1)Nc1ccc(-c2nc3ccccc3[nH]2)cc1` are 96 µM, 50 µM, over 100 µM and over 100 µM.
In the case of `O=C(Nc1ccc(-c2nc3ccc(Br)cc3[nH]2)cc1)c1ccc([N+](=O)[O-])cc1`, the IC50 came out at 3.1 µM in experiment [1], 3.9 µM on Collagenase 3, 6.4 µM in experiment [2] and 7.9 µM on Neutrophil collagenase.
Turning to `O=[N+]([O-])c1ccc(-c2nc3ccc(Br)cc3[nH]2)cc1`, the IC50 in experiment [1] came out at 8.8 µM; at Collagenase 3, 10.5 µM; in experiment [2], 10 µM; on Neutrophil collagenase, 10 µM.
For the compound `COC(=O)c1ccc(-c2nc3ccc(Br)cc3[nH]2)cc1`, the IC50 in experiment [1] amounted to 9 µM; on Collagenase 3, 19 µM; in experiment [2], 20.7 µM; on Neutrophil collagenase it was 26.3 µM.
For the compound `Cc1ccc2nc(-c3cccc(C(=O)NCCc4ccccc4)c3)[nH]c2c1`, the IC50 is 45 µM in experiment [1], over 100 µM on Collagenase 3, 37.7 µM in experiment [2] and 40 µM at Neutrophil collagenase.
The like results for `Cc1ccc2nc(-c3ccc(NC(=O)c4ccccc4)cc3)[nH]c2c1` were, in that order, 8.6 µM, 6.5 µM, 28.4 µM and 45.3 µM.
For `O=C(CCc1ccccc1)Nc1ccc(-c2nc3ccc(Br)cc3[nH]2)cc1`, the IC50 in experiment [1] came to 7 µM; at Collagenase 3 it was 6.5 µM; in experiment [2], 11.5 µM; at Neutrophil collagenase it was 8 µM.
`COc1ccc(/C=C/C(=O)Nc2cccc(-c3nc4ccccc4[nH]3)c2)cc1`: the IC50 in experiment [1] is 48 µM; on Collagenase 3, 52 µM; in experiment [2], over 100 µM; on Neutrophil collagenase it was over 100 µM.
Regarding `Cc1cccc2nc(-c3cccc(NC(=O)CCc4ccccc4)c3)[nH]c12`, the IC50 in experiment [1] was 64 µM; at Collagenase 3, over 100 µM; in experiment [2], 60 µM; at Neutrophil collagenase, 29 µM.
Consider `Cc1ccc2nc(-c3ccc(NC(=O)c4cccc([N+](=O)[O-])c4)cc3)[nH]c2c1`, for which the IC50 in experiment [1] stood at 3.9 µM; at Collagenase 3, 2.2 µM; in experiment [2], 14.5 µM; at Neutrophil collagenase, 20.9 µM.
As to `O=C(CCCc1ccccc1)Nc1ccc(-c2nc3ccc(Br)cc3[nH]2)cc1`, the IC50 in experiment [1] was 31 µM; on Collagenase 3 it was 22.2 µM; in experiment [2], 58 µM; at Neutrophil collagenase, 67 µM.
As to `O=C(CCCc1ccccc1)Nc1cccc(-c2nc3ccccc3[nH]2)c1`, the IC50 in experiment [1] came out at 47 µM; at Collagenase 3, 81.2 µM; in experiment [2] it was 43 µM; on Neutrophil collagenase it was 34.6 µM.
Regarding `O=C(Nc1ccc(-c2nc3ccc(Br)cc3[nH]2)cc1)c1ccccc1`, the half-maximal inhibitory concentration (IC50) in experiment [1] came out at 6.42 µM; at Collagenase 3, 3.9 µM; in experiment [2] it was 32 µM; at Neutrophil collagenase, 50 µM.
Take `Cc1ccc2nc(-c3ccc(NC(=O)CCc4ccccc4)cc3)[nH]c2c1`: the half-maximal inhibitory concentration (IC50) is 25.3 µM in experiment [1], 17.9 µM at Collagenase 3, 60 µM in experiment [2] and 77 µM at Neutrophil collagenase.
For `Cc1ccc2nc(-c3cccc(NC(=O)CN(C)Cc4ccccn4)c3)[nH]c2c1`, the half-inhibitory concentration (IC50) in experiment [1] is 72 µM; on Collagenase 3 it was 93 µM; in experiment [2], over 100 µM; at Neutrophil collagenase, over 100 µM.
Take `Cc1ccc2nc(-c3ccc([N+](=O)[O-])cc3)[nH]c2c1`: the IC50 in experiment [1] was determined as 6.5 µM; on Collagenase 3 it was 6.1 µM; in experiment [2], 22 µM; on Neutrophil collagenase, 23 µM.
In the same order, the values of `O=C(Nc1ccc(-c2nc3ccccc3[nH]2)cc1)c1ccc(Br)cc1` are 9.4 µM, 10.9 µM, 41 µM and 55 µM.
Turning to `Cc1cccc2nc(-c3cccc(NC(=O)CCCc4ccccc4)c3)[nH]c12`, the half-maximal inhibitory concentration (IC50) in experiment [1] was 60 µM; on Collagenase 3, 91 µM; in experiment [2] it was 38.6 µM; at Neutrophil collagenase it was 40.9 µM.
In the case of `Cc1ccc2nc(-c3cccc([N+](=O)[O-])c3)[nH]c2c1`, the IC50 is 14 µM in experiment [1], 15.5 µM on Collagenase 3, 36.6 µM in experiment [2] and 27 µM at Neutrophil collagenase.
In the same order, the values of `O=[N+]([O-])c1cccc(-c2nc3ccc(Br)cc3[nH]2)c1` are over 100 µM, 47 µM, over 100 µM and over 100 µM.
Take `Nc1ccc(-c2nc3ccc(Br)cc3[nH]2)cc1`: the IC50 in experiment [1] was determined as 10 µM; on Collagenase 3, 21 µM; in experiment [2], 21.7 µM; on Neutrophil collagenase, 26 µM.
Consider `O=[N+]([O-])c1ccc(-c2nc3ccccc3[nH]2)o1`, for which the IC50 in experiment [1] stood at 31 µM; on Collagenase 3, 33 µM; in experiment [2], 32 µM; on Neutrophil collagenase, 27 µM.
For `Cc1ccc2nc(-c3ccc(NC(=O)c4ccc([N+](=O)[O-])cc4)cc3)[nH]c2c1`, the IC50 came out at 3.3 µM in experiment [1], 1.8 µM on Collagenase 3, 10.7 µM in experiment [2] and 25.5 µM at Neutrophil collagenase.
In the same order, the values of `O=C(CCc1ccccc1)Nc1ccc(-c2nc3ccccc3[nH]2)cc1` are 19 µM, 15.2 µM, 29 µM and 64 µM.
With `O=C(O)c1ccc(-c2nc3ccc(Br)cc3[nH]2)cc1`, the IC50 in experiment [1] came to 31.5 µM; on Collagenase 3, 43 µM; in experiment [2], 27 µM; on Neutrophil collagenase it was 35 µM.
`Cc1ccc2nc(-c3ccc([N+](=O)[O-])cc3)oc2c1`: the concentration for half-maximal inhibition (IC50) was 9 µM in experiment [1], 9.4 µM on Collagenase 3, 18 µM in experiment [2] and 29 µM on Neutrophil collagenase.
On to `Brc1ccc2nc(-c3ccccc3)[nH]c2c1`, for which the IC50 (in experiment [1]; on Collagenase 3; in experiment [2]; at Neutrophil collagenase) was over 100 µM in each case.
As for `O=[N+]([O-])c1ccc(-c2nc3ccccc3[nH]2)cc1`, the IC50 in experiment [1] was 82 µM; on Collagenase 3, over 100 µM; in experiment [2], 56.5 µM; at Neutrophil collagenase, 64 µM.
The like results for `O=[N+]([O-])c1ccc(-c2nc3ccccc3s2)cc1` were, in that order, 6.5 µM, 7.5 µM, 11.5 µM and 10.5 µM.
The like results for `Nc1ccc(-c2nc3ccccc3s2)cc1` were, in that order, over 100 µM, over 100 µM, 79 µM and 88 µM.
